Screens: PubChem BioAssay, several laboratories
SENP1 FRET inh: human SENP1 catalytic domain inhibitors, primary screen, biochemical, FRET, uHTS; Sentrin-specific protease 1 (Homo sapiens), Q9P0U3; recombinant SENP1 catalytic domain, CyPet-SUMO1-YPet FRET cleavage; inhibition, % at 10 µM; 360,000 tested, 0.21% active; AID 624204, 2012;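 active = inhibition at least 30% at 10 µM, raw YFP signal under a set limit, fluorescence ratio 0.5 to 1.5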;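 note: 0% = enzyme with DMSO and 100% = no enzyme wells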
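material = recombinant human SENP1 catalytic domain, His6-tagged | quantity = 20 pM enzyme | reagent = 25 nM SUMO1 FRET substrate | compound dosing = 10 µM single point, 0.5% DMSO | timing = 50 min enzyme reaction, room temperature, light-protected | detection = FRET, CFP and YFP emission | control set = no-enzyme low, enzyme-DMSO high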
MT1-MMP act inh: blockers of MT1-MMP proenzyme processing, primary screen, HT1080 RFP-PRO-GFP cells, GFP/RFP fluorescence. GFP/RFP ratio change, % at 20 µM. AID 651647, 2012. 360,000 tested, 0.061% active. GFP/RFP ratio fluorescence, overnight; percent of plate control window, DMSO zero. Matrix metalloproteinase-14 (Homo sapiens), P50281;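 active = GFP/RFP ratio change of at least 30% with cell ATP level not reduced by more than half and red fluorescence within 50% of control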
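Compound: 20 µM single dose, 1% DMSO / System: HT1080 RFP-PRO-GFP cells / Controls: DMSO and RFP-L50D-GFP cell wells / Read-out basis: GFP/RFP fluorescence ratio / Schedule: overnight compound exposure at 37 °C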
MIN6 prolif-1: inducers of MIN6 beta-cell proliferation, primary screen, ATP luminescence, uHTS. MIN6 cells proliferation, ATPlite luminescence, 48 h; cells starved in 0.2% serum; 100% = growth in 10% serum. 330,000 tested, 0.29% active. proliferation, % at 10 µM;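 active = compounds whose signal lies at least 3.5 SD above the mean of all wells on their plate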;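 note: 0% = DMSO-treated cells in low-serum medium and 100% = 10% serum control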
Myeloid diff MLP: induction of myeloid progenitor differentiation, primary screen, cell-based, flow cytometry, MLPCN library | ER-HoxA9 myeloid progenitors, lysozyme-GFP differentiation | calls only at 10 µM | 360,000 tested, 1% active | AID 624256, 2012;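 active = normalized GFP-positive differentiation at or above the plate's own cutoff, the solvent-only control mean plus 3 SD; inconclusive = no clear call, values can overlap the other calls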;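 note: cells exposed to compound for four days before flow analysis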
NRP1-CendR mod: modulators of CendR peptide binding to NRP-1, primary screen, biochemical, fluorescence polarization, uHTS | FAM-RPARPAR peptide binding to NRP-1 | inhibition, % at 25 µM | 360,000 tested, 0.85% active;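 active = inhibition or corrected inhibition above about 18%, plus a signal ratio from 0.5 to 1.5, limit read from the data, passing the limit was not always enough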
DAGLB inhibitor: DAGLB lipase inhibitors, primary screen, biochemical, fluorescence, HTS; AID 504411, 2011; HEK293T DAGLB membrane lysate, EnzChek fluorogenic substrate; 340,000 tested, 0.059% active; inhibition, % at 5.17 µM; in the data active = inhibition above about 34%;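 note: 0% = enzyme with vehicle and 100% = wells lacking enzyme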
Target sequence (Q8NCG7 whole entry, looked up): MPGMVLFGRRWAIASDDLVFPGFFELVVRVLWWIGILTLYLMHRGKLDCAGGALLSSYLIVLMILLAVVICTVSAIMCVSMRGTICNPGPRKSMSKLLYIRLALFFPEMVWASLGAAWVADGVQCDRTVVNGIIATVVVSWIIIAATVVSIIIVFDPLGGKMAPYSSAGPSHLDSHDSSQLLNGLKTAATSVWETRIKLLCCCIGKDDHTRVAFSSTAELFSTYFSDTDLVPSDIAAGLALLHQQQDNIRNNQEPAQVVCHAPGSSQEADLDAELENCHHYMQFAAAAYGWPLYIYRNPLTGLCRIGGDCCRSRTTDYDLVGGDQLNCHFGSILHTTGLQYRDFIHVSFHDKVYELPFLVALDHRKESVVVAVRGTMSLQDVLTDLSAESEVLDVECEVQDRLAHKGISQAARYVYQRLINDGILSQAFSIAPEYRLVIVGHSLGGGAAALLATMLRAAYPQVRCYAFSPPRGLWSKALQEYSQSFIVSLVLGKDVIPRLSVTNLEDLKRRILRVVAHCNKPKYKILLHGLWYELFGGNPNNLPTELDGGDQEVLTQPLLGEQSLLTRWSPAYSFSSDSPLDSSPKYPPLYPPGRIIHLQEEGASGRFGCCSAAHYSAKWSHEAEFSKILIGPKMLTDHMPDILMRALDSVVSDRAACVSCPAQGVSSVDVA
MIN6 prolif-2: inducers of beta-cell proliferation in MIN6, confirmation, MIN6 cells, mouse; shares compounds with MIN6 prolif-1; ATPlite luminescence, 48 h; cells kept in 0.2% serum; scaled between 0.2% and 10% serum; proliferation increase, % at 50 µM; 920 tested, under 10 active; AID 463095, 2010;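 active = proliferation increase above 40% at any of the four tested concentrations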
* hit, by the source's call; i = inactive; ? = inconclusive; / = no result given. Most compounds without a hit are left out; they make up all but 2.4% or so of the library.

SMILES	SENP1 FRET inh	MT1-MMP act inh	MIN6 prolif-1	Myeloid diff MLP	NRP1-CendR mod	DAGLB inhibitor	MIN6 prolif-2
CC(=O)Nc1n[nH]c(S(=O)(=O)Cc2ccc(Cl)cc2Cl)n1	1.3	4.4	8.0*	i	4.9	-2.7	1.3
COc1ccc(C(=O)N2CCC2)cc1S(=O)(=O)NCc1ccc(Cl)cc1	0.9	0.7	8.2*	i	-9.4	2.5	-1.9
Cc1ccc(/C=N/NC(=O)CSc2nc3ccccc3s2)o1	0.4	-1.1	0.0*	i	2.4	3.1	2.2
O=C(CCCN1C(=O)/C(=C/c2ccc3c(c2)OCO3)SC1=S)Nc1ccc(C(=O)O)cc1	8.3	1.2	-2.9	i	-54.9	5.6	/
Cc1ccc(C(=O)N/N=C(/CC(=O)c2cccs2)C(F)(F)F)cc1	22.6	-6.1	-2.1	i	-14.0	15.4	/
CC(=O)Nc1ccc(S(=O)(=O)N2CN(c3ccc(C)cc3)c3nc4ccccc4nc32)cc1	-8.7	-2.2	-6.5	i	4.5	-2.0	/
CC(/C=C1\SC(=S)N(CC(=O)N2CCN(c3ccccc3)CC2)C1=O)=C\c1ccccc1	-3.7	1.0	-4.3	i	15.0	-1.6	/
COc1ccc(CN2CC[C@H]3C=CCc4cccc(c43)C2)cc1	-24.3	-6.7	-3.9	i	-8.5	-8.6	/
NC(=O)CNC(=O)c1ccc(Cl)cc1	-1.5	-1.2	-0.7	i	3.4	-0.4	/
CCn1c(=O)[nH]c(=O)c2c(N)c(C(=O)c3cc(F)ccc3F)sc21	-5.5	-0.7	9.1*	i	-9.3	-2.3	1.7
COc1cccc(C(=O)Nc2ccc3c(c2)C(=O)NC3=O)c1	-2.7	1.6	9.1*	i	-0.6	1.4	0.1
O=c1cc(-c2ccc(O)cc2)oc2cc(O)c(C3OC(CO)C(O)C(O)C3O)c(O)c12 (stereo unspecified)	-183.5	21.7	9.0*	i	-10.3	-6.5	-1.1
C=CCn1cc([N+](=O)[O-])nc1C	1.8	2.0	7.8*	i	-6.5	0.1	-2.6
FC(F)(F)c1nc2nncn2c2c1CCCCC2	4.9	-1.6	7.4*	i	7.4	0.5	-2.6
O=C1CCCS(=O)(=O)c2ccccc21	2.4	-4.8	-1.2	i	-0.6	1.4	/
CCN1CCN(CCCNC(=O)CN2C(=O)c3cccnc3Oc3ccc(Cl)cc32)CC1	1.5	-2.9	3.7	i	1.6	1.5	/
CCOC(=O)C1=C(COC(=O)/C=C/c2ccccc2)NC(=O)NC1C (stereo unspecified)	-0.5	0.5	11.6*	i	3.5	-3.3	4.7
Cc1cc(C)c(S(=O)(=O)c2ccccc2)c(Cl)n1	1.2	4.9	4.9*	i	1.0	-0.4	-0.7
Cn1c(N)c(C(=O)COC(=O)c2cc(C3CC3)nc3ccccc23)c(=O)n(Cc2ccccc2)c1=O	-85.0	-13.4	-8.3	i	-9.0	-3.1	/
COc1cc(NC(=O)CN(c2ccc(C)cc2)S(=O)(=O)c2c(C)nn(C)c2C)cc(OC)c1	1.2	-3.9	10.1*	i	7.1	0.7	-5.6
Cc1ncc(C(O)c2ccc(N(C)C)cc2)n1Cc1ccccc1 (stereo unspecified)	2.2	8.9	/	i	-6.2	-1.0	/
CC1CN(C(=O)c2ccc(S(=O)(=O)Nc3ccccc3Cl)cc2)CC(C)O1 (stereo unspecified)	1.4	-3.6	-1.7	i	-5.3	-2.0	/
N#Cc1ccc(OCC(=O)OCC(=O)N2CCc3ccccc32)cc1	4.6	0.1	/	i	5.3	-3.7	/
COc1cccc(NC(=O)CN(C)C(=O)c2cn(-c3ccccc3)nc2-c2cccnc2)c1	-0.3	-3.3	9.5*	i	-4.7	1.2	-4.0
CCN1C(=O)/C(=C2/SC(C)=C(C)N2CC)SC1=S	-23.9	1.2	7.5*	i	-68.6	-1.4	1.1
SMILES	SENP1 FRET inh	MT1-MMP act inh	MIN6 prolif-1	Myeloid diff MLP	NRP1-CendR mod	DAGLB inhibitor	MIN6 prolif-2
CCOC(=O)/C(C(=Nc1ccccc1)Nc1ccccc1)=C(\C)O	1.4	-3.5	7.0*	i	5.1	-3.5	-5.2
CN1C(C(=O)NCc2cccc(C(F)(F)F)c2)CC2Cn3c(nc4cc5ccccc5cc43)C21 (stereo unspecified)	1.1	3.0	-1.4	i	-5.0	0.2	/
O=C1NC(c2ccc(Br)cc2)Oc2ccccc21 (stereo unspecified)	0.2	-0.6	6.4*	i	-9.9	0.6	-1.6
O=C(N/N=C/c1ccc([N+](=O)[O-])o1)C1CCCC1	-2.2	-7.1	-0.4	/	-7.6	-3.0	/
COc1ccc2[nH]c(=O)c(CN(C(=O)c3ccncc3)C(C)(C)C)cc2c1	-2.6	-8.6	13.3*	i	18.1	2.1	1.0
CCOC(=O)C1(CC)NC(c2cccc(F)c2)C2C(=O)N(CC)C(=O)C21 (stereo unspecified)	1.5	4.9	7.2*	i	6.1	0.7	3.9
CCC(C)c1ccccc1N1CC(C(=O)N2CCN(C(=O)c3ccco3)CC2)CC1=O (stereo unspecified)	1.2	7.3	1.9	i	-7.5	-2.1	/
c1cc(-c2nnc3sc(C4CCCCC4)nn23)ccn1	1.8	-14.9	9.0*	i	2.4	-0.2	3.1
CSc1ccccc1NC(=O)c1cnccn1	-0.2	-4.0	-0.6	i	-7.1	-2.1	/
COc1ccc(C2=Nn3c(nnc3-c3ccccc3C(F)(F)F)SC2)cc1OC1CCOC1 (stereo unspecified)	0.3	-1.3	8.8*	i	0.7	1.6	-6.5
CC1ON=C(c2cccc3ccccc23)N(C)C1=O (stereo unspecified)	-0.1	4.2	/	i	-1.9	/	/
CCCSc1nc(-c2ccccc2)cc(C(F)(F)F)c1C#N	1.1	1.6	-5.8	i	-15.3	-9.8	/
CC(C)CN1CN(Cc2ccccc2)CNC1=S	2.8	-2.6	-0.6	i	1.4	-4.7	/
CCC(Cc1ccccc1)NC(=O)c1cc(S(=O)(=O)N2CCCCC2)c[nH]1 (stereo unspecified)	2.5	-5.2	-3.1	i	-7.6	-1.2	/
CC1=C(C(=O)OCC(Br)(Br)Br)C(c2cccc([N+](=O)[O-])c2)NC(=O)N1CCCC(=O)O (stereo unspecified)	2.3	4.3	-4.5	i	-4.1	3.3	/
